The source of these data is ChEMBL document CHEMBL1139008, “Synthesis and antiviral evaluation of alkoxyalkyl derivatives of 9-(S)-(3-hydroxy-2-phosphonomethoxypropyl)adenine against cytomegalovirus and orthopoxviruses” (J Med Chem, 2006).

For assay [1], the system named is HFF. The assay can be described thus: Selectivity index, CC50 in HFF cell/ EC50 against HCMV. The format is functional. Put shortly:
(§1)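 Selectivity index is the ratio of CC50 (HFF neutral red uptake) to EC50 from the matching plaque reduction assay.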

In a further assay the test system is Murid betaherpesvirus 1. The assay can be described thus: Antiviral activity against MCMV Smith replication. It is filed as functional, organism-based. The following applies: Murid betaherpesvirus 1, Smith. Put shortly:
(§2)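 Plaque reduction used HCMV AD-169 in HFF cells (plated 2 days ahead) or MCMV Smith in MEF cells (plated 1 day ahead), at 20-30 PFU/well in triplicate with 1 h adsorption. Infected cells were then given MEM (2% FBS) with compound diluted 1:5 from 100 µM. Plates ran 7 days (MCMV) or 8 days (HCMV) at 37 °C, followed by 6 h neutral red staining. EC50 is the concentration giving 50% plaque reduction.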

The subject of a further assay is Human betaherpesvirus 5. The assay can be described thus: Antiviral activity against HCMV AD-169 replication. The format is functional, organism-based. The following applies: Human betaherpesvirus 5, AD-169. Put shortly:
as §2

A further assay relates to Vaccinia virus. The assay can be described thus: Antiviral activity against Vaccinia virus Copenhagen replication in HFF cells. It is filed as functional, organism-based. The note with it: Orthopoxvirus vaccinia.
Assay [2] has as its system HFF. The assay can be described thus: Cytotoxicity against HFF cell. The note with it: Homo sapiens. The format is functional.
In assay [3] the test system is HFF. As to the kind of experiment: Selectivity index, CC50 in HFF cell/ EC50 against cowpox virus. It is filed as functional. Put shortly: as §1
A further assay relates to Cowpox virus. The assay can be described thus: Antiviral activity against Cowpox virus Brighton replication in HFF cells. The format is functional, organism-based.
In assay [4] the test system is HFF. As to the kind of experiment: Selectivity index, CC50 in HFF cell/ EC50 against vaccinia virus. The format is functional. A digest of the protocol:
as §1

Assay [5] has as its system HFF. The assay can be described thus: Selectivity index, CC50 in HFF cell/ EC50 against MCMV. It is filed as functional. A digest of the protocol:
as §1

As to `CCCCCCCC/C=C\CCCCCCCCOCCOP(=O)([O-])CO[C@H](CO)Cn1cnc2c(N)ncnc21.[Na+]`, the Selectivity index in the assay with HFF [1] was 2100; with HFF [3], 900; in the assay on HFF [4] it was 2100; with HFF [5] it was 158. Moreover, the EC50 (usually the concentration needed to bring the measured effect to its halfway point) with Murid betaherpesvirus 1 was 40 nM; with Human betaherpesvirus 5, 3 nM; in the assay on Vaccinia virus, 3 nM; in the assay on Cowpox virus, 7 nM. Besides, it took 6300 nM to reach half-maximal cytotoxicity in the assay with HFF [2] (CC50).
`CCCCCCCCCCCCCCCCOCCCOP(=O)([O-])CO[C@H](CO)Cn1cnc2c(N)ncnc21.[Na+]`: the Selectivity index in the assay on HFF [1] is on record as 3233; in the assay on HFF [3], 485; in the assay with HFF [4] it was 970; in the assay on HFF [5], 485. The EC50 worked out at 2 nM in the assay on Murid betaherpesvirus 1 and 3 nM in the assay on Human betaherpesvirus 5. In the assay on HFF [2], the CC50 (as a rule, the concentration at which the toxic effect on the cells reaches its halfway point) was 9700 nM.
Consider `CCCCCCCCCCCCCCCCCCOCCOP(=O)(O)CO[C@H](CO)Cn1ccc(N)nc1=O`, for which the EC50 in the assay with Murid betaherpesvirus 1 worked out at 1 nM; in the assay with Human betaherpesvirus 5 it was 0.9 nM; with Vaccinia virus it was 200 nM; with Cowpox virus, 300 nM.
On to `Nc1ncnc2c1ncn2C[C@@H](CO)OCP(=O)(O)O`, for which the Selectivity index with HFF [1] was more than 352; in the assay on HFF [3], more than 72; in the assay on HFF [4], more than 107; with HFF [5], more than 181. Further, the EC50 stood at 160 nM with Murid betaherpesvirus 1 and 820 nM with Human betaherpesvirus 5. The compound also had a CC50 with HFF [2] of more than 289000 nM.
Regarding `CCCCCCCC/C=C\CCCCCCCCOCCCOP(=O)([O-])CO[C@H](CO)Cn1cnc2c(N)ncnc21.[Na+]`, the Selectivity index with HFF [1] worked out at 25000; in the assay with HFF [3] it was 2200; with HFF [4], 4156; with HFF [5], 750. Further, the EC50 was found to be 100 nM in the assay with Murid betaherpesvirus 1, 3 nM in the assay with Human betaherpesvirus 5, 18 nM with Vaccinia virus and 34 nM in the assay on Cowpox virus. This compound returned a CC50 in the assay with HFF [2] of 74800 nM.
`CCCCCCCCCCCCCCCCCCOCCOP(=O)([O-])CO[C@H](CO)Cn1cnc2c(N)ncnc21.[Na+]`: the Selectivity index in the assay with HFF [1] came out at 500; with HFF [3], 75; with HFF [4], 150; in the assay with HFF [5], 500. Also, the EC50 with Murid betaherpesvirus 1 and with Human betaherpesvirus 5 was 3 nM in each case. The compound also had a CC50 with HFF [2] of 1500 nM.
As to `CCCCCCCCCCCCCCCCOCCCOP(=O)(O)CO[C@H](CO)Cn1ccc(N)nc1=O` [BRINCIDOFOVIR], the EC50 in the assay on Murid betaherpesvirus 1 was 0.9 nM; with Human betaherpesvirus 5, 0.9 nM; in the assay with Vaccinia virus it was 80 nM; in the assay with Cowpox virus, 60 nM.
With `Nc1ccn(C[C@@H](CO)OCP(=O)(O)O)c(=O)n1.O.O` [CIDOFOVIR], the Selectivity index is recorded as more than 264 with HFF [1], more than 10.3 with HFF [3], more than 12.5 with HFF [4] and more than 7925 in the assay on HFF [5]. Besides, the EC50 was determined as 40 nM with Murid betaherpesvirus 1, 1200 nM with Human betaherpesvirus 5, 25300 nM with Vaccinia virus and 30700 nM in the assay with Cowpox virus. The compound further registered a CC50 with HFF [2] of more than 317000 nM.
